Results reported in ChEMBL document CHEMBL4028836, “Optimization of M4 positive allosteric modulators (PAMs): The discovery of VU0476406, a non-human primate in vivo tool compound for translational pharmacology” (Bioorg Med Chem Lett, 2017).
Values belong to the molecule of their own block, whether it stands above or below them.

Legend:
[1] = biological target: T1, Muscarinic acetylcholine receptor M4 (Homo sapiens) (UniProt P08173); test: Positive allosteric modulation of human M4 receptor expressed in CHO cells coexpressing Gqi5 assessed as increase in acetylcholine-induced calcium mobilization relative to acetylcholine; format: functional, cell-based
T1 sequence (whole entry): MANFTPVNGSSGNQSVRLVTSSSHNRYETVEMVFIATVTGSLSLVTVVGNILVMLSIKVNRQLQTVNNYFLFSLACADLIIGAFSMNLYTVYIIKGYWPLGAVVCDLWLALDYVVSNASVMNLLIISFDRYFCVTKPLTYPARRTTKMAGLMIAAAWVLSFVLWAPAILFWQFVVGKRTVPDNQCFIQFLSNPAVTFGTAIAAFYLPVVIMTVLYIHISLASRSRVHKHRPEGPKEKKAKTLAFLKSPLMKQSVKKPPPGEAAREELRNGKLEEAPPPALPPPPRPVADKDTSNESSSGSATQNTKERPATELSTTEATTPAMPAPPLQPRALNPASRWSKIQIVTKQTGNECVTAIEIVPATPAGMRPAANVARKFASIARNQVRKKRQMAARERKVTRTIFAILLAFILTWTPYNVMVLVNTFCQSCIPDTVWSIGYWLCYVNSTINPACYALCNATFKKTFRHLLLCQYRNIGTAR
Outline: (§1)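 Calcium mobilization in CHO cells expressing hM4 with Gqi5. Compound added in presence of a fixed EC20 concentration of acetylcholine. Values are means of three independent experiments, each run in triplicate.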

[2] = biological target: T2, Muscarinic acetylcholine receptor M4 (Homo sapiens, UniProt P08173); test: Positive allosteric modulation of human M4 receptor expressed in CHO cells coexpressing Gqi5 assessed as increase in acetylcholine-induced calcium mobilization; format: functional, cell-based; conditions: read-out: EC50; outline: as §1
T2 sequence (P08173 whole entry): T1 sequence (whole entry)

[3] = biological target: Cytochrome P450 2D6 (Homo sapiens, UniProt P10635); test: Inhibition of CYP2D6 (unknown origin); format: ADME
Chain of Cytochrome P450 2D6 (P10635 whole entry): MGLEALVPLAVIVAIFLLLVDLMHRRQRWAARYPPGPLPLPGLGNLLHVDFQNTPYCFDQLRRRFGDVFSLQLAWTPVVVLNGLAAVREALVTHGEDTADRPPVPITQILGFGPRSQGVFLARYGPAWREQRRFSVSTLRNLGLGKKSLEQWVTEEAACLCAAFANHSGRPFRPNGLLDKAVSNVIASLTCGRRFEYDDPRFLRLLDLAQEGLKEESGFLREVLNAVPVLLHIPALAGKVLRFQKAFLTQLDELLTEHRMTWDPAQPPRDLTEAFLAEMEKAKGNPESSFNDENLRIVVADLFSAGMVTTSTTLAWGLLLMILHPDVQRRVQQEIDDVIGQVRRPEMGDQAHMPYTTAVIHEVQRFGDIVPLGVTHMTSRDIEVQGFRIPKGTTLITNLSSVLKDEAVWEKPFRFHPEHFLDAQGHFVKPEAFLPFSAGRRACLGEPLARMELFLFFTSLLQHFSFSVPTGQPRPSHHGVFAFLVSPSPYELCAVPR

[4] = biological target: Cytochrome P450 3A4 (Homo sapiens, UniProt P08684); test: Inhibition of CYP3A4 (unknown origin); format: ADME
Chain of Cytochrome P450 3A4 (P08684 whole entry): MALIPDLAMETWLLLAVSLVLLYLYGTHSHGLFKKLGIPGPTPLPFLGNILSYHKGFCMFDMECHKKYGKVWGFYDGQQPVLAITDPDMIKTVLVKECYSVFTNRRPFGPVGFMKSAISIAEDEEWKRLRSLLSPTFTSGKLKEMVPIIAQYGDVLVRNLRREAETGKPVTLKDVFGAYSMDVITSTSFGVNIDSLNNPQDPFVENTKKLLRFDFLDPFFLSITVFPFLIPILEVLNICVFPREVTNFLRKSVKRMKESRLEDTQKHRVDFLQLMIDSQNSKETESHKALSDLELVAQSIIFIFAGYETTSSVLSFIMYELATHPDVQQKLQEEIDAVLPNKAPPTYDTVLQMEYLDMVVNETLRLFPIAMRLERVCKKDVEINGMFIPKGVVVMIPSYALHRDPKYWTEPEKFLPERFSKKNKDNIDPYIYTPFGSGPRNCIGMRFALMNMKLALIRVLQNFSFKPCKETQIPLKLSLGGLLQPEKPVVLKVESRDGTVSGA

[5] = biological target: Cytochrome P450 2C9 (Homo sapiens, UniProt P11712); test: Inhibition of CYP2C9 (unknown origin); format: ADME
Chain of Cytochrome P450 2C9 (P11712 whole entry): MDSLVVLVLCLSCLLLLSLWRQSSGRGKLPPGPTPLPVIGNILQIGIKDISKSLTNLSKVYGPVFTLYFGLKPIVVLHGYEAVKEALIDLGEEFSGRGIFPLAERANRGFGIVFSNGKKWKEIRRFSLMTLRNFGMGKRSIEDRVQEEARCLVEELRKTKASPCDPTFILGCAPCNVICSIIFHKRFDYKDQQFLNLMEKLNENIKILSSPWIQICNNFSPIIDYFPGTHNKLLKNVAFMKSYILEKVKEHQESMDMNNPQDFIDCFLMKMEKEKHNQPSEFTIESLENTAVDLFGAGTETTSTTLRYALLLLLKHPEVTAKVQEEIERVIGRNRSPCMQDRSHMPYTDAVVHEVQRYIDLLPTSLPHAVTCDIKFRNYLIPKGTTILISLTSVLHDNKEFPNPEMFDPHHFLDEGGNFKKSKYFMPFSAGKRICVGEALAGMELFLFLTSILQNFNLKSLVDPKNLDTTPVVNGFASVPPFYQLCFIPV

[6] = test system: Rattus norvegicus; test: Volume of distribution at steady state […] in Sprague-Dawley rat at 0.1 to 1 mg/kg, iv; format: ADME, organism-based; conditions: in vivo
Outline: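 IV pharmacokinetics in Sprague-Dawley rats at 0.1–1.0 mg/kg. CLp, elimination t½ and Vss derived.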

[7] = Brain to plasma permeability coefficient, Kp of the compound in Sprague-Dawley rat at 0.1 to 0.2 mg/kg, iv measured at 0.25 hrs post dose; format: ADME, organism-based
Outline: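 Sprague-Dawley rats were dosed IV at 0.1–0.2 mg/kg, with brain and plasma sampled at 0.25 hr. Brain:plasma Kp was calculated, with Kp,uu where unbound fractions were available.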

[8] = Unbound plasma concentration in human; format: ADME, cell-free
[9] = test system: Rattus norvegicus; test: Elimination half-life in Sprague-Dawley rat at 0.1 to 1 mg/kg, iv; format: ADME, organism-based; conditions: in vivo
[10] = Unbound plasma concentration in rat; format: ADME, cell-free
[11] = biological target: T3, Cytochrome P450 1A2 (Homo sapiens, UniProt P05177); test: Inhibition of CYP1A2 (unknown origin); format: ADME
T3 sequence (P05177 whole entry): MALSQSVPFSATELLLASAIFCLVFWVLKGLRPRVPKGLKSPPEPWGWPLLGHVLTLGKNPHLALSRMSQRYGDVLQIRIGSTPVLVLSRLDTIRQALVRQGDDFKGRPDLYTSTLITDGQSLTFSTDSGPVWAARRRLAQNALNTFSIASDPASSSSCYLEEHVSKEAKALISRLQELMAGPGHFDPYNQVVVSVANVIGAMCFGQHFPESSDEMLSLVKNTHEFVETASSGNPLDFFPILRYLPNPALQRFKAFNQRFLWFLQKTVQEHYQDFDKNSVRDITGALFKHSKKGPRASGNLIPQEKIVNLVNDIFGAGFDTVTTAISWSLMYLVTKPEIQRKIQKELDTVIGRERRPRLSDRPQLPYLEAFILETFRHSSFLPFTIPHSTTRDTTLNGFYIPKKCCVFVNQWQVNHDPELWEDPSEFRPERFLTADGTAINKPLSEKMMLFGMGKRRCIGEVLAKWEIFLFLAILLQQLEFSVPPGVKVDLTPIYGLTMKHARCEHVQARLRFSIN

[12] = Unbound brain concentration in rat; format: ADME, tissue-based
[13] = test system: MDR1 (P-gp); test: Efflux ratio of permeability in MDCK2-MDR1 cells; format: ADME, cell-based, Canis lupus familiaris; conditions: dog, MDCK-MDR1
[14] = Volume of distribution at steady state in dog at 3 mg/kg, iv or po; format: ADME, organism-based, Canis lupus familiaris; conditions: in vivo, read-out: Vdss
Outline: (§2)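 Dog IV and PO pharmacokinetics. Oral bioavailability from a 3 mg/kg suspension dose of the HCl salt.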

[15] = Oral bioavailability in dog at 3 mg/kg; format: ADME, organism-based, Canis lupus familiaris; conditions: in vivo; outline: as §2
[16] = Elimination half life in dog at 3 mg/kg, iv or po; format: ADME, organism-based, Canis lupus familiaris; conditions: in vivo, read-out: beta t1/2 (converted)
[17] = Oral bioavailabilty in cynomolgus monkey at 10 mg/kg; format: ADME, organism-based, Macaca fascicularis; conditions: in vivo
Outline: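 Cynomolgus monkey oral bioavailability from a 10 mg/kg solution dose of the HCl salt.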

[18] = Oral bioavailability in rat at 10 mg/kg; format: ADME, organism-based; conditions: in vivo
Outline: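 Rat oral bioavailability from a 10 mg/kg solution dose. Separately, the HCl salt was dosed as a suspension.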

[19] = test system: Cynomolgus monkey; test: Volume of distribution at steady state in cynomolgus monkey at 10 mg/kg, iv; format: ADME, organism-based, Macaca fascicularis; conditions: in vivo
[20] = test system: Cynomolgus monkey; test: Elimination half life in cynomolgus monkey at 10 mg/kg, iv; format: ADME, organism-based, Macaca fascicularis; conditions: in vivo

SMILES: COc1ncc(-c2ccc(CNC(=O)c3sc4nnc(C)c(C)c4c3N)cc2)cn1
%max [1]: 91% | EC50 [2]: 84 nM

SMILES: Cc1cc(-c2ccc(CNC(=O)c3sc4nnc(C)c(C)c4c3N)cc2)cnc1F
%max [1]: 68% | EC50 [2]: 994 nM

SMILES: Cc1nnc2sc(C(=O)NCc3ccc(-c4ccnc(F)c4)cc3)c(N)c2c1C
IC50 [3]: > 30000 nM | %max [1]: 92% | IC50 [4]: 24 µM | IC50 [5]: 25 µM | Vdss [6]: 0.5 L/kg | EC50 [2]: 58 nM | Kp [7]: 0.21 | fraction unbound [8]: 0.029 | beta t1/2 [9]: 1.7 h | fraction unbound [10]: 0.002 | IC50 [11]: 2.5 µM

SMILES: Cc1nnc2sc(C(=O)NCc3ccccc3-c3ccccc3)c(N)c2c1C
%max [1]: 30% | EC50 [2]: > 10000 nM

SMILES: Cc1nnc2sc(C(=O)NCc3ccccc3Br)c(N)c2c1C
%max [1]: 31% | EC50 [2]: > 10000 nM

SMILES: Cc1nnc2sc(C(=O)NCc3ccc(-c4ccncc4)cc3)c(N)c2c1C
IC50 [3]: 1300 nM | %max [1]: 83% | IC50 [4]: 0.34 µM | IC50 [5]: 2.3 µM | EC50 [2]: 36 nM | Kp [7]: 0.94 | fraction unbound [8]: 0.013 | beta t1/2 [9]: 1.5 h | fraction unbound [10]: 0.037 | IC50 [11]: 9.7 µM | fraction unbound [12]: 0.042 | efflux ratio [13]: 1.1

SMILES: Cc1nnc2sc(C(=O)NCc3ccc(-c4ccnnc4)cc3)c(N)c2c1C
%max [1]: 96% | EC50 [2]: 56 nM

SMILES: Cc1nnc2sc(C(=O)NCc3ccc(-c4cccnc4F)cc3)c(N)c2c1C.Cl
Vd [14]: 0.7 L/kg | bioavailability [15]: 47% | half-life [16]: 60 min | bioavailability [17]: 4.7% | bioavailability [18]: 54% | Vdss [19]: 0.87 L/kg | beta t1/2 [20]: 1.3 h

Results, then the molecule that gave them:

%max [1]: 63% | EC50 [2]: 103 nM
SMILES: Cc1nnc2sc(C(=O)NCc3ccc(-c4cccnc4)cc3)c(N)c2c1C

%max [1]: 41% | EC50 [2]: 1650 nM
SMILES: Cc1nnc2sc(C(=O)NCc3cccc(-c4ccccc4)c3)c(N)c2c1C

%max [1]: 78% | EC50 [2]: 144 nM
SMILES: Cc1nnc2sc(C(=O)NCc3ccc(-c4cncc(F)c4)cc3)c(N)c2c1C
